ChEMBL document CHEMBL1122299, “Potential cerebral perfusion agents: synthesis and evaluation of a radioiodinated vinylalkylbarbituric acid analogue” (J Med Chem, 1983)

Legend:
Rattus norvegicus [1] = assay: Distribution of radioactivity in heart tissue of rats at 2 hr after an intravenous injection; Value expressed as mean % injected dose, Range- 0.24-0.38; format: ADME, organism-based; conditions: in vivo
How it was run: (§1)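 Female Fischer 344 rats (10–12 wk, 170–200 g; food and water ad libitum) under ether received 7.95 μCi 125I-labeled agent (sp act ~155 mCi/mmol) in pH 7.4 phosphate buffer, filtered, via lateral tail vein. Four rats per time point (2 min–1 day). Killed by cervical fracture under ether; organs excised, saline-rinsed, blotted, weighed, gamma-counted; mean % injected dose/g with range.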

Rattus norvegicus [2] = assay: Distribution of radioactivity in thyroid tissue of rats at 5 mins after an intravenous injection; Value expressed as mean % injected dose, Range- 6.19-7.22; format: ADME, organism-based, Thyroid gland; conditions: in vivo; how it was run: as §1
Rattus norvegicus [3] = assay: Distribution of radioactivity in blood of rats at 2 mins after an intravenous injection; Value expressed as mean % injected dose, Range = 0.88-1.15; format: ADME, organism-based; conditions: in vivo; how it was run: as §1
Rattus norvegicus [4] = assay: Distribution of radioactivity in lung tissue of rats at 5 mins after an intravenous injection; Value expressed as mean % injected dose, Range- 0.98-1.22; format: ADME, organism-based; conditions: in vivo; how it was run: as §1
Rattus norvegicus [5] = assay: Distribution of radioactivity in heart tissue of rats at 2 mins after an intravenous injection; Value expressed as mean % injected dose, Range- 1.35-1.55; format: ADME, organism-based; conditions: in vivo; how it was run: as §1
Rattus norvegicus [6] = assay: Distribution of radioactivity in blood of rats at 1 hr after an intravenous injection; Value expressed as mean % injected dose, Range-0.9-1.03; format: ADME, organism-based; conditions: in vivo; how it was run: as §1
Rattus norvegicus [7] = assay: Distribution of radioactivity in blood of rats at 2 hr after an intravenous injection; Value expressed as mean % injected dose, Range = 0.71-0.87; format: ADME, organism-based; conditions: in vivo; how it was run: as §1
Rattus norvegicus [8] = assay: Distribution of radioactivity in lung tissue of rats at 2 mins after an intravenous injection; Value expressed as mean % injected dose, Range- 1.17-1.42; format: ADME, organism-based; conditions: in vivo; how it was run: as §1
Rattus norvegicus [9] = assay: Distribution of radioactivity in heart tissue of rats at 4 hr after an intravenous injection; Value expressed as mean % injected dose, Range- 0.16-0.2; format: ADME, organism-based; conditions: in vivo; how it was run: as §1
Rattus norvegicus [10] = assay: Distribution of radioactivity in blood of rats at 4 hr after an intravenous injection; Value expressed as mean % injected dose, Range- 0.45-0.48; format: ADME, organism-based; conditions: in vivo; how it was run: as §1
Rattus norvegicus [11] = assay: Distribution of radioactivity in thyroid tissue of rats at 4 hr after an intravenous injection; Value expressed as mean % injected dose, Range- 156-207; format: ADME, organism-based, Thyroid gland; conditions: in vivo; how it was run: as §1
Rattus norvegicus [12] = assay: Distribution of radioactivity in brain tissue of rats at 1 day after an intravenous injection; Value expressed as mean % injected dose, Range- 0.007-0.008; format: ADME, organism-based; conditions: in vivo, 24 h; how it was run: as §1
Rattus norvegicus [13] = assay: Distribution of radioactivity in blood of rats at 1 day after an intravenous injection; Value expressed as mean % injected dose, Range- 0.03-0.03; format: ADME, organism-based; conditions: in vivo, 24 h; how it was run: as §1
Rattus norvegicus [14] = assay: Ratio between the distribution of radioactivity of brain to that of blood tissue of rats at 30 min after an intravenous administration; format: ADME, organism-based; conditions: 0.5 h
How it was run: (§2)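 Same rats (four per time point, 2 min–1 day) after a 7.95 μCi tail-vein dose of 125I-labeled agent in pH 7.4 phosphate buffer. Brain and blood were excised, weighed and gamma-counted as % injected dose/g. The ratio compares brain to blood radioactivity and is reported as a mean.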

Rattus norvegicus [15] = assay: Ratio between the distribution of radioactivity of brain to that of blood tissue of rats at 1 hr after an intravenous administration; format: ADME, organism-based; how it was run: as §2
Rattus norvegicus [16] = assay: Distribution of radioactivity in thyroid tissue of rats at 30 mins after an intravenous injection; Value expressed as mean % injected dose, Range- 18.74-30.84; format: ADME, organism-based, Thyroid gland; conditions: in vivo, 0.5 h; how it was run: as §1
Rattus norvegicus [17] = assay: Distribution of radioactivity in lung tissue of rats at 2 hr after an intravenous injection; Value expressed as mean % injected dose, Range- 0.47-0.58; format: ADME, organism-based; conditions: in vivo; how it was run: as §1
Rattus norvegicus [18] = assay: Ratio between the distribution of radioactivity of brain to that of blood tissue of rats at 5 min after an intravenous administration; format: ADME, organism-based; how it was run: as §2
Rattus norvegicus [19] = assay: Distribution of radioactivity in lung tissue of rats at 1 day after an intravenous injection; Value expressed as mean % injected dose, Range- 0.02-0.03; format: ADME, organism-based; conditions: in vivo, 24 h; how it was run: as §1
Rattus norvegicus [20] = assay: Distribution of radioactivity in brain tissue of rats at 1 hr after an intravenous injection; Value expressed as mean % injected dose, Range- 0.18-0.22; format: ADME, organism-based; conditions: in vivo; how it was run: as §1
Rattus norvegicus [21] = assay: Distribution of radioactivity in brain tissue of rats at 2 mins after an intravenous injection; Value expressed as mean % injected dose, Range- 0.77-0.97; format: ADME, organism-based; conditions: in vivo; how it was run: as §1
Rattus norvegicus [22] = assay: Distribution of radioactivity in blood of rats at 30 mins after an intravenous injection; Value expressed as mean % injected dose, Range = 0.68-1.03; format: ADME, organism-based; conditions: in vivo, 0.5 h; how it was run: as §1
Rattus norvegicus [23] = assay: Distribution of radioactivity in brain tissue of rats at 5 mins after an intravenous injection; Value expressed as mean % injected dose, Range- 0.74-0.94; format: ADME, organism-based; conditions: in vivo; how it was run: as §1
Rattus norvegicus [24] = assay: Distribution of radioactivity in lung tissue of rats at 4 hr after an intravenous injection; Value expressed as mean % injected dose, Range- 0.28-0.31; format: ADME, organism-based; conditions: in vivo; how it was run: as §1

CCC1(CCC/C=C/I)C(=O)NC(=O)NC1=O
Activity (Rattus norvegicus [1]): 0.33
Activity (Rattus norvegicus [2]): 6.84
Activity (Rattus norvegicus [3]): 1
Activity (Rattus norvegicus [4]): 1.08
Activity (Rattus norvegicus [5]): 1.49
Activity (Rattus norvegicus [6]): 0.97
Activity (Rattus norvegicus [7]): 0.76
Activity (Rattus norvegicus [8]): 1.31
Activity (Rattus norvegicus [9]): 0.18
Activity (Rattus norvegicus [10]): 0.46
Activity (Rattus norvegicus [11]): 178
Activity (Rattus norvegicus [12]): 0.007
Activity (Rattus norvegicus [13]): 0.03
Ratio (Rattus norvegicus [14]): 0.36
Ratio (Rattus norvegicus [15]): 0.2
Activity (Rattus norvegicus [16]): 26.16
Activity (Rattus norvegicus [17]): 0.52
Ratio (Rattus norvegicus [18]): 0.91
Activity (Rattus norvegicus [19]): 0.02
Activity (Rattus norvegicus [20]): 0.19
Activity (Rattus norvegicus [21]): 0.83
Activity (Rattus norvegicus [22]): 0.92
Activity (Rattus norvegicus [23]): 0.82
Activity (Rattus norvegicus [24]): 0.29
